Activity calls are given as the source filed them. No cut-off for these calls is given here.
Tests used:
PC-12 [1] = assay: Cytoprotection against H2O2-induced cell injury in rat PC12 cells assessed as increase in cell viability at 1 to 10 uM preincubated for 12 hrs followed by H2O2 addition measured after 12 hrs by MTT assay; format: functional, cell-based
Outline: (§1)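 PC12 cells grown in RPMI-1640 with 15% FBS and penicillin/streptomycin, subcultured every 2 days and cultured 8 days before use. Cells seeded at 1 × 10^4/well, after 12 h pretreated with compound 12 h, then exposed to 200 µM H2O2 for 12 h. MTT added for 4 h, formazan dissolved in DMSO, OD 490 nm read. Viability given as % of untreated control, mean ± SD, n = 3, ANOVA with Dunnett's test.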

PC-12 [2] = assay: Cytotoxicity against rat PC12 cells assessed as decrease in cell viability at 50 uM after 12 hrs by MTT assay; format: cell-based; conditions: pc-12, 12 h
PC-12 [3] = assay: Cytoprotection against amyloid beta (1 to 42)-induced cell injury in rat PC12 cells assessed as cell viability at 10 uM preincubated for 12 hrs followed by amyloid beta (1 to 42) addition measured after 12 hrs by MTT assay (reference value: 55.3 +/- 1.5%); format: functional; conditions: read-out: Activity
PC-12 [4] = assay: Cytoprotection against amyloid beta (1 to 42)-induced cell injury in rat PC12 cells assessed as cell viability at 50 uM preincubated for 12 hrs followed by amyloid beta (1 to 42) addition measured after 12 hrs by MTT assay (reference value: 55.3 +/- 1.5%); format: functional; conditions: read-out: Activity
PC-12 [5] = assay: Cytoprotection against H2O2-induced cell injury in rat PC12 cells assessed as increase in cell viability at 1 to 50 uM preincubated for 12 hrs followed by H2O2 addition measured after 12 hrs by MTT assay; format: functional, cell-based; outline: as §1
PC-12 [6] = assay: Cytotoxicity against rat PC12 cells assessed as decrease in cell viability at high concentration after 12 hrs by MTT assay; format: cell-based; conditions: pc-12, 12 h
PC-12 [7] = assay: Cytoprotection against H2O2-induced cell injury in rat PC12 cells assessed as increase in cell viability preincubated for 12 hrs followed by H2O2 addition measured after 12 hrs by MTT assay; format: functional, cell-based; outline: as §1
PC-12 [8] = assay: Cytoprotection against amyloid beta (1 to 42)-induced cell injury in rat PC12 cells assessed as cell viability at 100 uM preincubated for 12 hrs followed by amyloid beta (1 to 42) addition measured after 12 hrs by MTT assay (reference value: 55.3 +/- 1.5%); format: functional; conditions: read-out: Activity
PC-12 [9] = assay: Cytoprotection against amyloid beta (1 to 42)-induced toxicity in rat PC12 cells assessed as LDH release at 10 uM preincubated with cells followed by amyloid beta (1 to 42) addition measured after 24 hrs by LDH assay (reference value: 153%); format: functional
PC-12 [10] = assay: Cytoprotection against amyloid beta (1 to 42)-induced toxicity in rat PC12 cells assessed as LDH release at 50 uM preincubated with cells followed by amyloid beta (1 to 42) addition measured after 24 hrs by LDH assay (reference value: 153%); format: functional
PC-12 [11] = assay: Cytoprotection against amyloid beta (1 to 42)-induced toxicity in rat PC12 cells assessed as LDH release at 100 uM preincubated with cells followed by amyloid beta (1 to 42) addition measured after 24 hrs by LDH assay (reference value: 153%); format: functional
PC-12 [12] = assay: Cytoprotection against amyloid beta (1 to 42)-induced oxidative damage in rat PC12 cells assessed as intracellular ROS level at 10 uM preincubated with cells followed by amyloid beta (1 to 42) addition measured after 24 hrs by DCFH-DA staining based flow cytometry (reference value: 51.4%); format: functional
PC-12 [13] = assay: Cytoprotection against amyloid beta (1 to 42)-induced oxidative damage in rat PC12 cells assessed as intracellular ROS level at 50 uM preincubated with cells followed by amyloid beta (1 to 42) addition measured after 24 hrs by DCFH-DA staining based flow cytometry (reference value: 51.4%); format: functional
PC-12 [14] = assay: Cytoprotection against amyloid beta (1 to 42)-induced oxidative damage in rat PC12 cells assessed as intracellular ROS level at 100 uM preincubated with cells followed by amyloid beta (1 to 42) addition measured after 24 hrs by DCFH-DA staining based flow cytometry (reference value: 51.4%); format: functional
PC-12 [15] = assay: Cytoprotection against amyloid beta (1 to 42)-induced oxidative damage in rat PC12 cells assessed as reduction in intracellular ROS level preincubated with cells followed by amyloid beta (1 to 42) addition measured after 24 hrs by DCFH-DA staining based flow cytometry; format: functional, cell-based
PC-12 [16] = assay: Cytoprotection against amyloid beta (1 to 42)-induced damage in rat PC12 cells assessed as reduction in intracellular MDA level preincubated with cells followed by amyloid beta (1 to 42) addition measured after 24 hrs by TBA assay; format: functional, cell-based
Outline: (§2)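 For the MDA readout, PC12 cells were given 40 µM Aβ1-42 for 24 h with or without compound (10, 50, 100 µM). Samples were mixed with two volumes of TBA reagent (0.375% TBA, 15% trichloroacetic acid, 0.1 mM EDTA) and heated at 95 °C for 40 min. After cooling and centrifugation at 3000 × g for 10 min, supernatant A532 was read. Mean ± SD, n = 3.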

PC-12 [17] = assay: Cytoprotection against amyloid beta (1 to 42)-induced damage in rat PC12 cells assessed as intracellular MDA level at 10 uM preincubated with cells followed by amyloid beta (1 to 42) addition measured after 24 hrs by TBA assay; format: functional; outline: as §2
PC-12 [18] = assay: Cytoprotection against amyloid beta (1 to 42)-induced damage in rat PC12 cells assessed as intracellular MDA level at 50 uM preincubated with cells followed by amyloid beta (1 to 42) addition measured after 24 hrs by TBA assay; format: functional; outline: as §2
PC-12 [19] = assay: Cytoprotection against amyloid beta (1 to 42)-induced damage in rat PC12 cells assessed as intracellular MDA level at 100 uM preincubated with cells followed by amyloid beta (1 to 42) addition measured after 24 hrs by TBA assay; format: functional; outline: as §2
PC-12 [20] = assay: Cytoprotection against H2O2-induced cell injury in rat PC12 cells assessed as increase in cell viability at 20 uM preincubated for 12 hrs followed by H2O2 addition measured after 12 hrs by MTT assay; format: functional, cell-based; outline: as §1

Row | Compound | Activity (PC-12 [1]) | Activity (PC-12 [2]) | viability at 10 µM (PC-12 [3]) [%] | viability at 50 µM (PC-12 [4]) [%] | Activity (PC-12 [5]) | Activity (PC-12 [6]) | Activity (PC-12 [7]) | viability at 100 µM (PC-12 [8]) [%] | Activity (PC-12 [9]) [%] | Activity (PC-12 [10]) [%] | Activity (PC-12 [11]) [%] | Activity (PC-12 [12]) [%] | Activity (PC-12 [13]) [%] | Activity (PC-12 [14]) [%] | Activity (PC-12 [15]) | Activity (PC-12 [16]) | Activity (PC-12 [17]) [nmol/mL] | Activity (PC-12 [18]) [nmol/mL] | Activity (PC-12 [19]) [nmol/mL] | Activity (PC-12 [20])
1 | C[C@@H]1O[C@@H](O[C@H]2[C@H](O[C@H]3CC[C@]4(C)[C@H]5CC=C6[C@@H]7CC(C)(C)CC[C@]7(C(=O)O[C@@H]7O[C@H](CO[C@@H]8O[C@H](CO)[C@@H](O[C@@H]9O[C@@H](C)[C@H](O)[C@@H](O)[C@H]9O)[C@H](O)[C@H]8O)[C@@H](O)[C@H](O)[C@H]7O)CC[C@@]6(C)[C@]5(C)CC[C@H]4C3(C)C)OC[C@H](O)[C@@H]2O)[C@H](O)[C@H](O)[C@H]1O [HEDERASAPONIN B] | Active | Toxic | 54.3 | 60.3 |  |  |  |  |  |  |  |  |  |  |  |  |  |  |  | 
2 | C[C@@H]1O[C@@H](O[C@H]2[C@H](O[C@H]3CC[C@]4(C)[C@H]5CC=C6[C@@H]7CC(C)(C)CC[C@]7(C(=O)O[C@@H]7O[C@H](CO)[C@@H](O[C@@H]8O[C@@H](C)[C@H](O)[C@@H](O)[C@H]8O)[C@H](O)[C@H]7O)CC[C@@]6(C)[C@]5(C)CC[C@H]4C3(C)C)OC[C@H](O[C@@H]3O[C@H](CO)[C@@H](O)[C@H](O)[C@H]3O)[C@@H]2O)[C@H](O)[C@H](O)[C@H]1O |  |  | 59.3 | 63.3 | Active |  |  |  |  |  |  |  |  |  |  |  |  |  |  | 
3 | C[C@@H]1O[C@@H](O[C@H]2[C@H](O[C@H]3CC[C@]4(C)[C@H]5CC=C6[C@@H]7CC(C)(C)CC[C@]7(C(=O)O[C@@H]7O[C@H](CO)[C@@H](O)[C@H](O)[C@H]7O)CC[C@@]6(C)[C@]5(C)CC[C@H]4C3(C)C)OC[C@H](O[C@@H]3O[C@H](CO)[C@@H](O)[C@H](O)[C@H]3O)[C@@H]2O)[C@H](O)[C@H](O)[C@H]1O |  |  | 14.5 | 10.3 |  | Toxic |  |  |  |  |  |  |  |  |  |  |  |  |  | 
4 | C[C@@H]1O[C@@H](O[C@H]2[C@H](O[C@H]3CC[C@]4(C)[C@H]5CC=C6[C@@H]7CC(C)(C)CC[C@]7(C(=O)O[C@@H]7O[C@H](CO[C@@H]8O[C@H](CO)[C@@H](O[C@@H]9O[C@@H](C)[C@H](O)[C@@H](O)[C@H]9O)[C@H](O)[C@H]8O)[C@@H](O)[C@H](O)[C@H]7O)CC[C@@]6(C)[C@]5(C)CC[C@H]4C3(C)C)OC[C@H](O[C@@H]3O[C@H](CO)[C@@H](O)[C@H](O)[C@H]3O)[C@@H]2O)[C@H](O)[C@H](O)[C@H]1O |  |  | 57 | 65.8 |  |  | Dose-dependent effect | 70.4 | 147.4 | 138.5 | 126.7 | 43 | 35 | 29.2 | Dose-dependent effect | Dose-dependent effect | 2.5 | 1.9 | 1.3 | 
5 | CC1=NN(c2ccccc2)C(=O)C1 |  |  |  |  |  |  |  |  |  |  |  |  |  |  |  |  |  |  |  | Active
6 | C[C@@H]1O[C@@H](O[C@H]2[C@H](O)[C@@H](O)[C@H](OC[C@H]3O[C@@H](OC(=O)[C@]45CCC(C)(C)C[C@H]4C4=CC[C@@H]6[C@@]7(C)CC[C@H](O[C@@H]8OC[C@H](O)[C@H](O)[C@H]8O)C(C)(C)[C@@H]7CC[C@@]6(C)[C@]4(C)CC5)[C@H](O)[C@@H](O)[C@@H]3O)O[C@@H]2CO)[C@H](O)[C@H](O)[C@H]1O [CIWUJIANOSIDE C3] | Active | Toxic | 55.9 | 69.9 |  |  |  | 79.1 | 143.7 | 134.4 | 126.3 | 45 | 30.7 | 20.6 | Dose-dependent effect | Dose-dependent effect | 2 | 1.6 | 1.2 | 

Reference: ChEMBL document CHEMBL4130578, “Synthesis, biological evaluation and structure-activity relationship studies of hederacolchiside E and its derivatives as potential anti-Alzheimer agents” (Eur J Med Chem, 2018)
